Converted amounts (≈) assume the structure as drawn. The source made the active and inactive calls.
Columns and labels:
NCI-H460 [1] = assay: Induction of apoptosis in human NCI-H460 cells assessed as live cells at 25 uM after 72 hrs by annexin-V/propidium iodide staining-based flow cytometric analysis (reference value: 98.3%); type: functional
NCI-H460 [2] = assay: Cytotoxicity against human NCI-H460 cells after 72 hrs by MTT assay; type: functional, cell-based; conditions: NCI-H460, 72 h
Outline: (§1)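 Seeding in 96-well plates at 1000 (NCI-H460), 2000 (NCI-H460/R) or 4000 (HaCaT) cells/well, treated after 24 h for 72 h. MTT at 0.4 mg/mL final, 4 h at 37 °C. Formazan dissolved in DMSO, absorbance read at 540 nm. Inhibition % = (1 − A treated/A untreated)×100. IC30 and IC50 obtained by linear regression.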

NCI-H460 [3] = assay: Induction of superoxide anion generation in multidrug resistant human NCI-H460 cells at 25 uM after 72 hrs by DHE staining-based flow cytometric analysis relative to control; type: functional, cell-based
Outline: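 Seeded as for cell death (50,000 or 100,000 cells/well), treated 72 h at 25 µM, with CDDP 5 µM as control. Adherent cells trypsinized and loaded with 1 µM DHE for 30 min at 37 °C in the dark, then washed twice in PBS. Flow cytometry at ex 488/em 585 nm (FL2-H). Mean fluorescence intensity corrected for autofluorescence and compared with untreated control.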

NCI-H460 [4] = assay: Induction of apoptosis in human NCI-H460 cells assessed as dead cells at 25 uM after 72 hrs by annexin-V/propidium iodide staining-based flow cytometric analysis (reference value: 1.2%); type: functional
[5] = Selectivity ratio of IC30/IC50 for human HaCaT cells to IC30/IC50 for human NCI-H460 cells; type: ADME, cell-based; conditions: HaCaT cells versus NCI-H460 cells
Outline: (§2)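 Fold threshold of 1.5 used to call selectivity to cancer cells, resistance, or selectivity to MDR cells.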

NCI-H460 [6] = assay: Induction of apoptosis in multidrug resistant human NCI-H460 cells assessed as early apoptotic cells at 25 uM after 72 hrs by annexin-V/propidium iodide staining-based flow cytometric analysis (reference value: 1.1%); type: functional
NCI-H460 [7] = assay: Induction of apoptosis in multidrug resistant human NCI-H460 cells assessed as live cells at 25 uM after 72 hrs by annexin-V/propidium iodide staining-based flow cytometric analysis (reference value: 96.4%); type: functional
HaCaT [8] = assay: Induction of apoptosis in human HaCaT cells assessed as dead cells at 25 uM after 72 hrs by annexin-V/propidium iodide staining-based flow cytometric analysis (reference value: 2.8%); type: cell-based
NCI-H460 [9] = assay: Selectivity ratio of IC30/IC50 for human NCI-H460 cells to IC30/IC50 for multidrug resistant human NCI-H460 cells; type: functional; outline: as §2
HaCaT [10] = assay: Induction of apoptosis in human HaCaT cells assessed as early apoptotic cells at 25 uM after 72 hrs by annexin-V/propidium iodide staining-based flow cytometric analysis (reference value: 0.2%); type: cell-based
[11] = Selectivity ratio of IC30/IC50 for human HaCaT cells to IC30/IC50 for multidrug resistant human NCI-H460 cells; type: ADME, cell-based; conditions: HaCaT cells versus multidrug resistant NCI-H460 cells; outline: as §2
HaCaT [12] = assay: Cytotoxicity against human HaCaT cells after 72 hrs by MTT assay; type: cell-based; conditions: for IC50: Homo sapiens, HaCaT; for IC30: human, hacat; outline: as §1
NCI-H460 [13] = assay: Induction of apoptosis in multidrug resistant human NCI-H460 cells assessed as dead cells at 25 uM after 72 hrs by annexin-V/propidium iodide staining-based flow cytometric analysis (reference value: 1.5%); type: functional
[14] = Induction of apoptosis in human HaCaT cells assessed as live cells at 25 uM after 72 hrs by annexin-V/propidium iodide staining-based flow cytometric analysis (reference value: 96.8%); type: cell-based; conditions: read-out: Activity
NCI-H460 [15] = assay: Induction of apoptosis in human NCI-H460 cells assessed as early apoptotic cells at 25 uM after 72 hrs by annexin-V/propidium iodide staining-based flow cytometric analysis (reference value: 0.3%); type: functional
HaCaT [16] = assay: Induction of apoptosis in human HaCaT cells assessed as late apoptotic/necrotic cells at 25 uM after 72 hrs by annexin-V/propidium iodide staining-based flow cytometric analysis (reference value: 0.2%); type: cell-based
NCI-H460 [17] = assay: Cytotoxicity against multidrug resistant human NCI-H460 cells after 72 hrs by MTT assay; type: functional, cell-based; conditions: NCI-H460, 72 h; outline: as §1
NCI-H460 [18] = assay: Induction of apoptosis in multidrug resistant human NCI-H460 cells assessed as late apoptotic/necrotic cells at 25 uM after 72 hrs by annexin-V/propidium iodide staining-based flow cytometric analysis (reference value: 1%); type: functional
NCI-H460 [19] = assay: Induction of apoptosis in human NCI-H460 cells assessed as late apoptotic/necrotic cells at 25 uM after 72 hrs by annexin-V/propidium iodide staining-based flow cytometric analysis (reference value: 0.2%); type: functional
HaCaT [20] = assay: Induction of mitochondrial membrane potential depolarization in human HaCaT cells at 25 uM after 15 mins by JC1-staining-based flow cytometric analysis; type: cell-based; conditions: 0.25 h
Outline: (§3)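 Cells treated with 25 µM compound, with CDDP 5 µM as control. Stained with JC-1 for 15 min at 37 °C in a CO2 incubator, washed twice in assay buffer and resuspended in PBS. Flow cytometry read red aggregate (FL2-H) versus green monomer (FL1-H) fluorescence. Live cells were also imaged by fluorescence microscopy.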

NCI-H460 [21] = assay: Induction of mitochondrial membrane potential depolarization in human NCI-H460 cells at 25 uM after 15 mins by JC1-staining-based flow cytometric analysis; type: functional, cell-based; outline: as §3
NCI-H460 [22] = assay: Induction of mitochondrial membrane potential depolarization in multidrug resistant human NCI-H460 cells at 25 uM after 15 mins by JC1-staining-based flow cytometric analysis; type: functional, cell-based; outline: as §3
Escherichia coli = assay: Antibacterial activity against Escherichia coli ATCC 25922 by broth microdilution method; type: functional
Outline: (§4)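 Broth microdilution per NCCLS. Compounds dissolved in DMSO as 10 mg/mL stock, diluted in Mueller Hinton broth (bacteria) or Sabouraud dextrose broth (fungi). Amikacin served as the positive control for bacteria and nystatin for fungi.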

Bacillus spizizenii = assay: Antibacterial activity against Bacillus subtilis ATCC 6633 by broth microdilution method; type: functional; outline: as §4
Pseudomonas aeruginosa = assay: Antibacterial activity against Pseudomonas aeruginosa ATCC 9027 by broth microdilution method; type: functional; outline: as §4
Salmonella enteritidis = assay: Antibacterial activity against Salmonella enterica subsp. enterica serovar Enteritidis ATCC 13076 by broth microdilution method; type: functional; outline: as §4
Clostridium sporogenes = assay: Antibacterial activity against Clostridium sporogenes ATCC 19404 by broth microdilution method; type: functional; outline: as §4
Micrococcus luteus [23] = assay: Antibacterial activity against Micrococcus luteus ATCC 4698 by broth microdilution method; type: functional; conditions: NCTC 2665; outline: as §4
Micrococcus luteus [24] = assay: Antibacterial activity against Micrococcus luteus ATCC 10240 by broth microdilution method; type: functional; outline: as §4
Proteus hauseri = assay: Antibacterial activity against Proteus hauseri ATCC 13315 by broth microdilution method; type: functional; outline: as §4
Kocuria rhizophila = assay: Antibacterial activity against Kocuria rhizophila ATCC 9341 by broth microdilution method; type: functional; conditions: DC2201; outline: as §4
Staphylococcus aureus = assay: Antibacterial activity against Staphylococcus aureus ATCC 6538 by broth microdilution method; type: functional; outline: as §4
Saccharomyces cerevisiae = assay: Antifungal activity against Saccharomyces cerevisiae ATCC 9763 by broth microdilution method; type: functional; outline: as §4
Aspergillus brasiliensis = assay: Antifungal activity against Aspergillus brasiliensis ATCC 16404 by broth microdilution method; type: functional; outline: as §4
Candida albicans = assay: Antifungal activity against Candida albicans ATCC 10231 by broth microdilution method; type: functional; outline: as §4

Row | Structure (SMILES) | Activity (NCI-H460 [1]) | IC30 (NCI-H460 [2]) | IC50 (NCI-H460 [2]) | Activity (NCI-H460 [4]) | selectivity ratio [5] | Activity (NCI-H460 [6]) | Activity (NCI-H460 [7]) | Activity (HaCaT [8]) | selectivity ratio (NCI-H460 [9]) | Activity (HaCaT [10]) | selectivity ratio [11] | IC50 (HaCaT [12]) | IC30 (HaCaT [12]) | Activity (NCI-H460 [13]) | viability at 72 h, 25 µM [14] | Activity (NCI-H460 [15]) | Activity (HaCaT [16]) | IC30 (NCI-H460 [17]) | IC50 (NCI-H460 [17]) | Activity (NCI-H460 [18]) | also measured
1 | CC1=CCC[C@H]2[C@](C)(CC3=CC(=O)C(NCCc4ccccc4)=CC3=O)[C@@H](C)CC[C@]12C | 92% | 75 µM | > 100 µM | 7.2% | ≤ 1.5 | 0.4% | 94.9% | 9.2% | <=1.5 | 0.3% | ≤ 1.5 | > 100 µM | 76 µM | 4.1% | 89.5% | 0.3% | 1% | 10 µM | 91 µM | 0.6% | Activity (NCI-H460 [3]): inactive; Activity (NCI-H460 [19]): 0.5%
2 | CC(C)(C)C1=CC(=O)C=CC1=O | 95.2% | > 100 µM | > 100 µM | 3.8% |  | 0.5% | 95.2% | 7.5% |  | 1.9% |  | 95 µM | 41 µM | 3.1% | 86.8% | 0.5% | 3.8% | 31 µM | 72 µM | 1.2% | Activity (HaCaT [20]): Non-toxic; Activity (NCI-H460 [21]): inactive; Activity (NCI-H460 [22]): inactive; Activity (NCI-H460 [19]): 0.5%
3 | CC(C)(C)C1=CC(=O)C(NCc2ccccc2)=CC1=O |  | 13 µM | 19 µM |  | ≤ 1.5 |  |  |  | <=1.5 |  | ≤ 1.5 | 28 µM | 12 µM |  |  |  |  | 5 µM | 15 µM |  | MIC (Escherichia coli): 36 µM (≈ 9.7 µg/mL); MIC (Bacillus spizizenii): 4650 µM (≈ 1250 µg/mL); MIC (Pseudomonas aeruginosa): 4650 µM (≈ 1250 µg/mL); MIC (Salmonella enteritidis): 4650 µM (≈ 1250 µg/mL); MIC (Clostridium sporogenes): 2320 µM (≈ 626 µg/mL); MIC (Micrococcus luteus [23]): 2320 µM (≈ 626 µg/mL); MIC (Micrococcus luteus [24]): 18 µM (≈ 4.85 µg/mL); MIC (Proteus hauseri): 2320 µM (≈ 626 µg/mL); MIC (Kocuria rhizophila): 4650 µM (≈ 1250 µg/mL); MIC (Staphylococcus aureus): 72 µM (≈ 19.4 µg/mL)
4 | CC(C)(C)C1=CC(=O)C=C(NCc2ccccc2)C1=O |  | 5 µM | 14 µM |  | ≤ 1.5 |  |  |  | <=1.5 |  | ≤ 1.5 | 21 µM | 12 µM |  |  |  |  | 3 µM | 10 µM |  | MIC (Saccharomyces cerevisiae): 2320 µM (≈ 626 µg/mL); MIC (Escherichia coli): 9 µM (≈ 2.42 µg/mL); MIC (Bacillus spizizenii): 2320 µM (≈ 626 µg/mL); MIC (Pseudomonas aeruginosa): 2320 µM (≈ 626 µg/mL); MIC (Salmonella enteritidis): 4650 µM (≈ 1250 µg/mL); MIC (Clostridium sporogenes): 2320 µM (≈ 626 µg/mL); MIC (Micrococcus luteus [23]): 4650 µM (≈ 1250 µg/mL); MIC (Aspergillus brasiliensis): 2320 µM (≈ 626 µg/mL); MIC (Candida albicans): 2320 µM (≈ 626 µg/mL); MIC (Micrococcus luteus [24]): 9 µM (≈ 2.42 µg/mL); MIC (Staphylococcus aureus): 9 µM (≈ 2.42 µg/mL)

— ChEMBL document CHEMBL3822380, “Simple avarone mimetics as selective agents against multidrug resistant cancer cells” (Eur J Med Chem, 2016)
